# Measured values pooled from the literature.
# Protocols differ between the studies behind these lines.
# Effect on: metabolic stability
Compound,test system,setting,endpoint,value
CN(C)CCc1c[nH]c2ccccc12,"human, hepatocytes",0.6 µM,hepatocyte CLint,19.4 µL/min/10⁶ cells
Cc1ccc(F)c2cc(C(=O)N[C@@H]3CCC[C@H](N4CC[C@H](N(C)S(C)(=O)=O)C4)C3)[nH]c12,"human, hepatocytes","0.5 µM, 2 h",scaled CLint,51 mL/min/kg
C[C@H](C(=O)N[C@H]1COc2ccccc2[C@@H]1S(C)(=O)=O)c1ccc(F)cc1,"human, liver microsomes","1 µM, 1 h",microsomal CLint,3 µL/min/mg
NCCc1c[nH]c2ccc(O)cc12,"human, hepatocytes",5 µM,hepatocyte CLint,38.6 µL/min/10⁶ cells
Cc1nc2c(=O)n(C)c(=O)nc-2n(C)n1,"human, liver microsomes",,microsomal CLint,< 7.4 µL/min/mg
C[C@H]1CN(Cc2ccc(C(F)(F)F)cc2N2CCOCC2)CCN1C(=O)n1ccc(S(=O)(=O)N(C)C)n1,"human, liver microsomes",,microsomal CLint,480 µL/min/mg
Cc1ncc2n1-c1ccc(Cl)cc1C(c1ccccc1F)=NC2,"human, liver microsomes",1 µM,microsomal CLint,> 250 µL/min/mg
Cc1nc([C@@](C)(CC2CC2)NC(=O)c2cc(OCC(F)(F)F)c(C3CC3)cn2)no1,"human, hepatocytes",,hepatocyte CLint,17 µL/min/10⁶ cells
CCCCCn1cc(C(=O)Nc2cccc3ccccc23)c2ccccc21,"male human, liver microsomes","1 µM, pH 7.4",microsomal CLint,300 µL/min/mg
Cc1cc(C)nc(Nc2ncc(C(=O)NCCc3c(C)[nH]c4ccccc34)cn2)c1,"human, liver microsomes",1 µM,microsomal CLint,25 µL/min/mg
Cc1nonc1Cn1nnc2c(N3CC[C@H](O)C3)nc(C(C)(C)C)nc21,"human, hepatocytes",,hepatocyte CLint,8.1 µL/min/10⁶ cells
COC(=O)N[C@H](C(=O)NN(CC[C@@]1(Cc2ccccc2)C(=O)N([C@H]2c3ccccc3C[C@H]2O)C[C@@H]1O)Cc1ccc(Br)cc1)C(C)(C)C,"human, liver microsomes","1 µM, pH 7.35",microsomal CLint,> 300 µL/min/mg
CCCCCn1nc(C(=O)Nc2cccc3ccccc23)c2ccccc21,"male human, liver microsomes","1 µM, pH 7.4",microsomal CLint,410 µL/min/mg
CN1CCN(Cc2ccc(NC(=O)c3cncc(C#Cc4cnc(N)c5ncccc45)c3)cc2C(F)(F)F)CC1,"human, liver microsomes",,microsomal CLint,3.6 µL/min/mg
C#Cc1ccc2c(c1)C(c1ccccn1)=NCc1c(-c3cnco3)ncn1-2,"human, liver microsomes",,microsomal CLint,0.046 µL/min/mg
